Laboratory results: ChEMBL document CHEMBL1149072, “Cytotoxic constituents of Baccharis gaudichaudiana” (1994)
Converted amounts (≈) assume the structure as drawn.

Legend:
Assay type in all cases: functional
[1] = Cytotoxicity against human BC1 cells; details: read-out: ED50 (the source's name)
Summary of the method: (§1)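 These human cancer cell lines were established from primary tumors at the authors' institution. Cytotoxicity was assessed in 96-well microtiter plates by a previously described protocol and expressed as ED50 in µg/ml.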

Col2 = assay: Cytotoxicity against human Col2 cells; details: read-out: ED50 (the source's name); summary of the method: as §1
HT-1080 = assay: Cytotoxicity against human HT1080 cells; details: read-out: ED50 (the source's name)
Summary of the method: (§2)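 The cell lines came from ATCC. Cytotoxicity was run in 96-well microtiter plates by a previously described method and reported as ED50 in µg/ml.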

KB = assay: Cytotoxicity against human KB cells; details: read-out: ED50 (the source's name); summary of the method: as §2
[2] = Cytotoxicity against human KBV1 cells; details: KB-V1, read-out: ED50 (the source's name)
Summary of the method: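 The KB-V1 line is multidrug resistant. It was derived from KB cells by extended exposure to sublethal vinblastine. It was tested in 96-well microtiter plates by a previously described method, with ED50 in µg/ml as the read-out.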

Lu1 = assay: Cytotoxicity against human Lu1 cells; details: read-out: ED50 (the source's name); summary of the method: as §1
SK-MEL-2 = assay: Cytotoxicity against human SK-MEL-2 cells; details: read-out: ED50 (the source's name)
P388 = assay: Cytotoxicity against mouse P388 cells; details: read-out: ED50 (the source's name); summary of the method: as §2

## C[C@@H]1CC[C@@]23COC(=O)[C@H]2C[C@@H](O)C=C3[C@@]1(C)CCc1ccoc1 [GUADICHAUDONE]
[1]
  EC50: > 20 µg/mL
Col2
  EC50: > 20 µg/mL
HT-1080
  EC50: > 20 µg/mL
KB
  EC50: > 20 µg/mL
[2]
  EC50: > 20 µg/mL
Lu1
  EC50: > 20 µg/mL
SK-MEL-2
  EC50: > 20 µg/mL
P388
  EC50: 11.7 µg/mL (≈ 35.4 µM)

## CC(=O)O[C@@H]1C=C2C(=O)OC[C@]23CC[C@@H](C)[C@](C)(CCC2=CC(=O)OC2)C3C1 (stereo partly drawn) [ARTICULIN ACETATE]
[1]
  EC50: > 20 µg/mL
Col2
  EC50: > 20 µg/mL
HT-1080
  EC50: > 20 µg/mL
KB
  EC50: > 20 µg/mL
[2]
  EC50: > 20 µg/mL
Lu1
  EC50: > 20 µg/mL
SK-MEL-2
  EC50: > 20 µg/mL
P388
  EC50: 1.7 µg/mL

## O=c1cc(-c2ccc(O)cc2)oc2cc(O)cc(O)c12 [APIGENIN]
[1]
  EC50: > 20 µg/mL
Col2
  EC50: 19.3 µg/mL (≈ 71.4 µM)
HT-1080
  EC50: 12.2 µg/mL (≈ 45.1 µM)
KB
  EC50: > 20 µg/mL
[2]
  EC50: 16.8 µg/mL (≈ 62.2 µM)
Lu1
  EC50: 14 µg/mL (≈ 51.8 µM)
SK-MEL-2
  EC50: 13.6 µg/mL (≈ 50.3 µM)
P388
  EC50: 12.2 µg/mL (≈ 45.1 µM)

## COc1c(O)cc2oc(-c3ccc(O)cc3)cc(=O)c2c1O [HISPIDULIN]
[1]
  EC50: 19 µg/mL (≈ 63.3 µM)
Col2
  EC50: > 20 µg/mL
HT-1080
  EC50: 5.2 µg/mL (≈ 17.3 µM)
KB
  EC50: 5.6 µg/mL (≈ 18.7 µM)
[2]
  EC50: 2.8 µg/mL (≈ 9.33 µM)
Lu1
  EC50: 17.6 µg/mL (≈ 58.6 µM)
SK-MEL-2
  EC50: 11.5 µg/mL (≈ 38.3 µM)
P388
  EC50: 0.8 µg/mL (≈ 2.66 µM)

## C=C1CC[C@@H]2[C@H]([C@H]3[C@H]1CC[C@]3(C)O)C2(C)C [SPATHULENOL]
[1]
  EC50: > 20 µg/mL
Col2
  EC50: > 20 µg/mL
HT-1080
  EC50: > 20 µg/mL
KB
  EC50: > 20 µg/mL
[2]
  EC50: > 20 µg/mL
Lu1
  EC50: > 20 µg/mL
SK-MEL-2
  EC50: 6.3 µg/mL (≈ 28.6 µM)
P388
  EC50: > 20 µg/mL

## C[C@H]1CC=C2C(CO)(CO)CCC[C@]2(C)C1CC[C@@H](CCO)COC(=O)/C=C/c1ccc(O)cc1 (stereo partly drawn) [GUADICHAUDOL C]
[1]
  EC50: 19 µg/mL (≈ 39 µM)
Col2
  EC50: 19.3 µg/mL (≈ 39.7 µM)
HT-1080
  EC50: 12.4 µg/mL (≈ 25.5 µM)
KB
  EC50: > 20 µg/mL
[2]
  EC50: 4.7 µg/mL (≈ 9.66 µM)
Lu1
  EC50: 13.1 µg/mL (≈ 26.9 µM)
SK-MEL-2
  EC50: 11.2 µg/mL (≈ 23 µM)
P388
  EC50: 2.4 µg/mL (≈ 4.93 µM)
